Source: ChEMBL document CHEMBL5674889, “Enhanced JunD/RSK3 signalling due to loss of BRD4/FOXD3/miR-548d-3p axis determines BET inhibition resistance” (2020)
Active and inactive are the calls of the source. The rule behind the calls is not given here.

Tests used:
BT-549 [1] = assay: Antiproliferative activity in human BT-549 cells assessed as cell growth in the presence of miR-548d-3p at 1 uM by CCK-8 assay; type: functional, cell-based
Summary of the method: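 BLBC cells transfected with miR-548d-3p mimic or inhibitor, with or without JQ1; growth read by CCK-8 assay relative to DMSO-treated control, seeded at 3000/well. Triplicates, mean ± SD, one-way ANOVA.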

BT-549 [2] = assay: Antiproliferative activity in human BT-549 cells assessed as cell growth in the presence of EAI045 at 1 uM by CellTiter-Glo luminescent cell viability assay; type: functional, cell-based
Summary of the method: (§1)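 BLBC cells seeded at 3000/well, adhered overnight, then exposed to JQ1 (1 μM) with or without an EGFR inhibitor (1 μM) for 48 h; control and RPS6KA2-shRNA clones tested. Viability by CellTiter-Glo luminescence, background-subtracted and normalized to DMSO-treated control; triplicates, mean ± SD, one-way ANOVA against JQ1 alone.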

MDA-MB-231 [3] = assay: Antiproliferative activity in human RPS6KA2-knockdown MDA-MB-231 cells assessed as cell growth at 1 uM by CCK-8 assay; type: functional, cell-based
MDA-MB-231 [4] = assay: Antiproliferative activity in human MDA-MB-231 cells assessed as cell growth in the presence of EAI045 at 1 uM by CellTiter-Glo luminescent cell viability assay; type: functional, cell-based; summary of the method: as §1
MDA-MB-231 [5] = assay: Effect on human MDA-MB-231 cells assessed as miR-548d-5p expression at 1 uM by real-time PCR analysis; type: functional, cell-based
BT-549 [6] = assay: Antiproliferative activity in human BT-549 cells assessed as cell growth in the presence of lapatinib at 1 uM by CellTiter-Glo luminescent cell viability assay; type: functional, cell-based; summary of the method: as §1
[7] = biological target: T1, Transcription factor JunD (Homo sapiens) (UniProt P17535); assay: Binding affinity to JunD in human MDA-MB-231 cells assessed RPS6KA2 expression at 1 uM for 24 hrs by ChIP analysis; type: cell-based
T1 sequence (whole entry): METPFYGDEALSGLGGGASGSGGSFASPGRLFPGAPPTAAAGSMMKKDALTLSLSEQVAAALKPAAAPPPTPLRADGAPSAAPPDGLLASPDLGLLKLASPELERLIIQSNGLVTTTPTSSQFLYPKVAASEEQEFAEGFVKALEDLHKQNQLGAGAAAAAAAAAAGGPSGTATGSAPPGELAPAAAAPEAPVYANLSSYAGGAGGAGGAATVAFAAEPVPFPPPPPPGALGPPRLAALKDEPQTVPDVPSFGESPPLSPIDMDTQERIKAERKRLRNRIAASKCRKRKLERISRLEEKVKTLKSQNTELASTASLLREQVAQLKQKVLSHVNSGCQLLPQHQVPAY

MDA-MB-231 [8] = assay: Effect on human BRD4-knockdown MDA-MB-231 assessed as decreased luciferase activity at 1 uM for 6 hrs by Luciferase reporter assay; type: functional, cell-based
MDA-MB-231 [9] = assay: Induction of apoptosis in human MDA-MB-231 cells over expressing RSK3 assessed as early apoptotic cells at 1 uM by Annexin V-FITC flow cytometric analysis (reference value: 3.85%); type: functional
Summary of the method: (§2)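 Stable clones (vector, RSK3-overexpressing or RPS6KA2-knockdown) treated ± JQ1 1 μM. Cells washed twice in PBS, resuspended at 1 × 10^6 cells/ml in binding buffer, stained with Annexin V-FITC and propidium iodide for 10 min at room temperature in the dark, then read by flow cytometry. Three independent experiments; one-way ANOVA.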

MDA-MB-231 [10] = assay: Induction of apoptosis in human MDA-MB-231 cells over expressing RSK3 assessed as late apoptotic cells at 1 uM by Annexin V-FITC flow cytometric analysis (reference value: 1.45%); type: functional; summary of the method: as §2
BT-549 [11] = assay: Antiproliferative activity in human BT-549 cells assessed as cell growth in the presence of erlotinib at 1 uM by CellTiter-Glo luminescent cell viability assay; type: functional, cell-based; summary of the method: as §1
MDA-MB-231 [12] = assay: Induction of apoptosis in human MDA-MB-231 cells at 1 uM by FACS assay; type: functional, cell-based; summary of the method: as §2
MDA-MB-231 [13] = assay: Antiproliferative activity in human MDA-MB-231 cells assessed as cell growth in the presence of lapatinib at 1 uM by CellTiter-Glo luminescent cell viability assay; type: functional, cell-based; summary of the method: as §1
MDA-MB-231 [14] = assay: Antiproliferative activity in human FOXD3-knockdown MDA-MB-231 cells co-silenced with shRNA of JUND assessed as cell growth at 1 uM by CCK-8 assay; type: functional, cell-based
[15] = biological target: T1, Transcription factor JunD (Homo sapiens); assay: Binding affinity of JunD in human BT-549 cells assessed RPS6KA2 expression at 1 uM for 24 hrs by ChIP analysis; type: cell-based
MDA-MB-231 [16] = assay: Antiproliferative activity in human MDA-MB-231 cells assessed as cell growth in the presence of AZ5104 at 1 uM by CellTiter-Glo luminescent cell viability assay; type: functional, cell-based; summary of the method: as §1
BT-549 [17] = assay: Effect on JUND dependent RPS6KA2 transcription in human JUND-knockdown BT-549 cells assessed reduction in transcription level at 1 uM by ChIP-RT-PCR analysis; type: functional, cell-based
Summary of the method: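 ChIP-qPCR used ~1 × 10^6 cross-linked JUND-knockdown or control cells treated with DMSO or 1 μM for 6 h. Immunoprecipitated DNA was quantified by real-time PCR with primers specific to the RPS6KA2 enhancer. Non-specific primers downstream of the gene 3′ end served as control.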

MDA-MB-231 [18] = assay: Downregulation of miR-548d-3p expression in human MDA-MB-231 cells at 1 uM by real-time PCR analysis; type: functional, cell-based
BT-549 [19] = assay: Antiproliferative activity in human JUND-overexpressing BT-549 cells assessed as tumor sphere formation at 1 uM by Tumor sphere assay; type: functional, cell-based
MCF7 = assay: Antiproliferative activity in human FOXD3-overexpressing MCF7 cells assessed as cell growth at 1 uM by CCK-8 assay; type: functional, cell-based
HEK-293T = assay: Effect on human HEK293T cells transfected with FOXD3 assessed as decrease in luciferase activity at 1 uM for 6 hrs by Luciferase reporter assay; type: functional, cell-based
BT-549 [20] = assay: Antiproliferative activity in human FOXD3-knockdown BT-549 cells co-silenced with shRNA of JUND assessed as cell growth at 1 uM by CCK-8 assay; type: functional, cell-based
BT-549 [21] = assay: Effect on human JUND-overexpressing BT-549 cells assessed as RSK3 protein expression at 1 uM by Western blot analysis; type: functional, cell-based
Summary of the method: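 RSK3 and JunD were probed by western blot in JUND-knockdown or JUND-overexpressing stable clones and their controls, all selected with puromycin 1.0 μg/ml. Antibodies used at 1:1000.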

MDA-MB-231 [22] = assay: Induction of apoptosis in human RPS6KA2-knockdown MDA-MB-231 cells at 1 uM by FACS assay; type: functional, cell-based; summary of the method: as §2
MDA-MB-231 [23] = assay: Antitumor activity against human MDA-MB-231 cells xenografted in BALB/c nude mouse assessed as reduction in tumor weight at 35 mg/kg/day, sc administered every 2 days; type: functional, organism-based; details: time 2.0 day
Summary of the method: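 Female BALB/c nude mice aged 4–6 weeks received 1 × 10^6 MDA-MB-231 control or knockdown cells subcutaneously, n = 7 per group. Dosing at 35 mg/kg every 2 days began at an average tumour volume of 90 mm3. Tumours were weighed after 25 days.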

BT-549 [24] = assay: Antiproliferative activity in human BT-549 cells assessed as cell growth in the presence of gefitinib at 1 uM by CellTiter-Glo luminescent cell viability assay; type: functional, cell-based; summary of the method: as §1

For `Cc1sc2c(c1C)C(c1ccc(Cl)cc1)=N[C@@H](CC(=O)OC(C)(C)C)c1nnc(C)n1-2`, the Activity (BT-549 [1]) was “Active”, the Activity (BT-549 [2]) was “Active” and the Activity (MDA-MB-231 [3]) was “Active”. The Activity (MDA-MB-231 [4]) was “Active”, the Activity (MDA-MB-231 [5]) was “Active” and the Activity (BT-549 [6]) was “Active”. The Activity [7] was “Active”, the Activity (MDA-MB-231 [8]) was “Active” and the Activity (MDA-MB-231 [9]) was 7.14%. For the same molecule, the Activity (MDA-MB-231 [10]) was 2.9%, the Activity (BT-549 [11]) was “Active” and the Activity (MDA-MB-231 [12]) was “Active”. For the same molecule, the Activity (MDA-MB-231 [13]) was “Active”, the Activity (MDA-MB-231 [14]) was “Active” and the Activity [15] was “Active”. For the same molecule, the Activity (MDA-MB-231 [16]) was “Active”, the Activity (BT-549 [17]) was “Active” and the Activity (MDA-MB-231 [18]) was “Active”. For the same molecule, the Activity (BT-549 [19]) was “Active”, the Activity (MCF7) was “Active” and the Activity (HEK-293T) was “Active”. For the same molecule, the Activity (BT-549 [20]) was “Active”, the Activity (BT-549 [21]) was “Active” and the Activity (MDA-MB-231 [22]) was “Active”. For the same molecule, the Activity (MDA-MB-231 [23]) was “Active” and the Activity (BT-549 [24]) was “Active”.
